Source: ChEMBL document CHEMBL3414528, “Novel naftopidil-related derivatives and their biological effects as alpha1-adrenoceptors antagonists and antiproliferative agents” (Eur J Med Chem, 2015)
The source made the active and inactive calls. The rule behind the calls is not given here.

Tests used:
[1] = Cell cycle arrest in human PC3 cells assessed as accumulation at G2/M phase at 30 uM after 24 hrs by propidium iodide staining-based flow cytometry (reference value: 33.04%); type: functional; settings: PC-3
Summary of the method: (§1)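 PC-3 cells given compound at 5, 10, 15, 20 or 30 μM, or 0.1% DMSO vehicle, for 24 h; stained with propidium iodide and analysed by flow cytometry for G0/G1, S and G2/M fractions.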

[2] = tested on: PC-3; assay: Induction of apoptosis in human PC3 cells assessed as late apoptotic cells at 10 uM after 24 hrs by annexin V/propidium iodide staining-based flow cytometry (reference value: 2.1%); type: functional
Summary of the method: (§2)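 Phosphatidylserine exposure in PC-3 cells after 24 h at 0, 5, 10, 20 or 30 μM, by Alexa Fluor 488 annexin V/PI double staining and flow cytometry; early apoptotic = AV+/PI−, late apoptotic or dead = AV+/PI+.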

[3] = tested on: PC-3; assay: Antiproliferative activity against human PC3 cells assessed as reduction in cell viability at 1.5 to 100 uM by WST-8 assay in presence of 50 uM of norepinephrine; type: functional, cell-based
Summary of the method: (§3)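 PC-3 cells treated with compound at 100, 75, 50, 25, 12.5, 6.25, 3.0 and 1.5 μM alone or together with norepinephrine (20 or 50 μM); viability by WST-8. Mean ± SEM, two-way ANOVA with post-hoc tests.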

[4] = tested on: PC-3; assay: Induction of apoptosis in human PC3 cells assessed as total apoptotic cells at 10 uM after 24 hrs by annexin V/propidium iodide staining-based flow cytometry; type: functional; summary of the method: as §2
[5] = Cell cycle arrest in human PC3 cells assessed as accumulation at S phase at 10 uM after 24 hrs by propidium iodide staining-based flow cytometry (reference value: 27.26%); type: functional; settings: PC-3; summary of the method: as §1
[6] = Cell cycle arrest in human PC3 cells assessed as accumulation at G0/G1 phase at 5 uM after 24 hrs by propidium iodide staining-based flow cytometry (reference value: 39.20%); type: functional; settings: PC-3; summary of the method: as §1
[7] = tested on: DU-145; assay: Cytotoxicity against human DU145 cells after 48 hrs by WST-8 assay; type: functional, cell-based; settings: DU-145, 48 h
[8] = Cell cycle arrest in human PC3 cells assessed as accumulation at S phase at 30 uM after 24 hrs by propidium iodide staining-based flow cytometry (reference value: 27.26%); type: functional; settings: PC-3; summary of the method: as §1
[9] = Cell cycle arrest in human PC3 cells assessed as accumulation at G0/G1 phase at 15 uM after 24 hrs by propidium iodide staining-based flow cytometry (reference value: 39.20%); type: functional; settings: PC-3; summary of the method: as §1
[10] = Cell cycle arrest in human PC3 cells assessed as accumulation at G2/M phase at 10 uM after 24 hrs by propidium iodide staining-based flow cytometry (reference value: 33.04%); type: functional; settings: PC-3; summary of the method: as §1
[11] = Cell cycle arrest in human PC3 cells assessed as accumulation at S phase at 15 uM after 24 hrs by propidium iodide staining-based flow cytometry (reference value: 27.26%); type: functional; settings: PC-3; summary of the method: as §1
[12] = tested on: PC-3; assay: Induction of apoptosis in human PC3 cells assessed as late apoptotic cells at 5 uM after 24 hrs by annexin V/propidium iodide staining-based flow cytometry (reference value: 2.1%); type: functional; summary of the method: as §2
[13] = Cell cycle arrest in human PC3 cells assessed as accumulation at G0/G1 phase at 20 uM after 24 hrs by propidium iodide staining-based flow cytometry (reference value: 39.20%); type: functional; settings: PC-3; summary of the method: as §1
[14] = tested on: PC-3; assay: Induction of apoptosis in human PC3 cells assessed as total apoptotic cells at 30 uM after 24 hrs by annexin V/propidium iodide staining-based flow cytometry; type: functional; summary of the method: as §2
[15] = tested on: PC-3; assay: Induction of apoptosis in human PC3 cells assessed as early apoptotic cells at 30 uM after 24 hrs by annexin V/propidium iodide staining-based flow cytometry (reference value: 5.7%); type: functional; summary of the method: as §2
[16] = tested on: PC-3; assay: Induction of apoptosis in human PC3 cells assessed as total apoptotic cells at 5 uM after 24 hrs by annexin V/propidium iodide staining-based flow cytometry; type: functional; summary of the method: as §2
[17] = tested on: PC-3; assay: Inhibition of norepinephrine-induced cell proliferation in human PC3 cells at 1.5 to 100 uM by WST-8 assay; type: functional, cell-based; summary of the method: as §3
[18] = biological target: T1, Alpha-1B adrenergic receptor (Rattus norvegicus, UniProt P15823); assay: Antagonist activity at Sprague-Dawley rat spleen adrenergic alpha-1B receptor after 20 mins; settings: read-out: pA2 (converted)
T1 sequence (P15823 whole entry): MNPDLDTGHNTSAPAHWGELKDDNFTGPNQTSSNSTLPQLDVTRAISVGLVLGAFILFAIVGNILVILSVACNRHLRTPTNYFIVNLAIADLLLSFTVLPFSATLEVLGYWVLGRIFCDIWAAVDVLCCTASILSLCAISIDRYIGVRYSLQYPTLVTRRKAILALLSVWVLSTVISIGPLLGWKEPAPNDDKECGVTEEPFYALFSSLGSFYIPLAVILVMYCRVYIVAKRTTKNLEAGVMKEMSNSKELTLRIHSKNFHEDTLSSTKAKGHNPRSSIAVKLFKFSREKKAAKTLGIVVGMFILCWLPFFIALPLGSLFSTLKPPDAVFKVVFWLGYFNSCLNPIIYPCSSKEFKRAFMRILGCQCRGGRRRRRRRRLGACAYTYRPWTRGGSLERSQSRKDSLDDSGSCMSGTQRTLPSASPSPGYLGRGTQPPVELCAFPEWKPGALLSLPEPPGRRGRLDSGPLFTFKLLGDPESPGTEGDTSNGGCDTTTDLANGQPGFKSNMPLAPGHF
Summary of the method: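 Isolated rat tissues (prostatic vas deferens, spleen, thoracic aorta) contracted with cumulative norepinephrine; concentration-response curves recorded in presence of increasing antagonist concentrations, antagonism read as rightward curve shift. Mean ± SEM of five to eight separate experiments.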

## COc1ccccc1N1CCN(CCCNC(=O)c2cc3ccccc3n2Cc2ccccc2)CC1
[1]
  Activity: 41.7%
[2]
  Activity: 9.2%
[3]
  Activity: inactive
[4]
  Activity: 51.1%
[5]
  Activity: 15.2%
[6]
  Activity: 42.8%
[7]
  IC50: 33.3 µM
[8]
  Activity: 20.9%
[9]
  Activity: 70.6%
[10]
  Activity: 26.5%
[11]
  Activity: 14.5%
[12]
  Activity: 3.5%
[13]
  Activity: 61.6%
[14]
  Activity: 83%
[15]
  Activity: 50.4%
[16]
  Activity: 23.7%
[17]
  inhibition: Active
[18]
  Kb: 0.141 µM
